According to ChEMBL document CHEMBL1649396, “Synthesis, biological evaluation of chrysin derivatives as potential immunosuppressive agents” (Eur J Med Chem, 2011):

Tests used:
[1] = Cytotoxicity against BALB/c mouse T cells after 48 hrs by MTT assay; type: cell-based, T-cell
Procedure, shortened: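 Lymph node cells from female BALB/c mice, 6-8 weeks old and specific-pathogen-free, plated at 5 × 10⁵ cells/well with graded compound for 48 h. Medium was RPMI 1640 with 10% fetal calf serum and penicillin/streptomycin, at 37 °C under 5% CO₂. MTT (4 mg/mL in PBS) was added 4 h before the end. Formazan was dissolved in DMSO and read at OD540. CC50 is the concentration reducing viability to 50%.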

[2] = Immunosuppressive activity in BALB/c mouse T cells assessed as inhibition of anti-CD3/anti-CD28-stimulated cell proliferation after 72 hrs by MTT assay; type: functional, cell-based
Procedure, shortened: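 Female BALB/c mouse lymph node cells, 5 × 10⁵/well, stimulated with anti-CD3/anti-CD28 alongside graded compound for 72 h. MTT (4 mg/mL in PBS) was added 4 h before harvest. Formazan was dissolved in DMSO and read at 540 nm.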

T-cell [3] = assay: Selectivity index, ratio of CC50 for BALB/c mouse T cells to IC50 for immunosuppressive activity in BALB/c mouse T cells; type: functional
T-cell [4] = assay: Immunosuppressive activity in anti-CD3/anti-CD28-stimulated BALB/c mouse T cells assessed as late apoptotic cells at 2 uM after 48 hrs by FACS analysis; type: functional
Procedure, shortened: (§1)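 Lymph node cells isolated from naive BALB/c mice, cultured with anti-CD3/anti-CD28 plus compound at 1, 2, 4 or 8 µM for 48 h. Cells were stained with Annexin V-FITC and propidium iodide and analysed by flow cytometry to give apoptotic, necrotic and viable fractions.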

T-cell [5] = assay: Immunosuppressive activity in anti-CD3/anti-CD28-stimulated BALB/c mouse T cells assessed as early apoptotic cells at 8 uM after 48 hrs by FACS analysis; type: functional; procedure, shortened: as §1
T-cell [6] = assay: Immunosuppressive activity in anti-CD3/anti-CD28-stimulated BALB/c mouse T cells assessed as viable cells at 4 uM after 48 hrs by FACS analysis; type: functional; conditions: read-out: Activity; procedure, shortened: as §1
T-cell [7] = assay: Immunosuppressive activity in anti-CD3/anti-CD28-stimulated BALB/c mouse T cells assessed as induction of apoptosis after 48 hrs by FACS analysis; type: functional, cell-based; procedure, shortened: as §1
K562 = assay: Cytotoxicity against human K562 cells after 48 hrs by MTT assay; type: functional, cell-based; conditions: K562, 48 h
Procedure, shortened: (§2)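 Cells seeded at 5 × 10⁵ per well and exposed to a range of compound concentrations for 48 h. MTT (4 mg/mL in PBS) added 4 h before end of incubation. Medium replaced by DMSO to dissolve formazan, absorbance read at 540 nm. Value reported as IC₅₀.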

T-cell [8] = assay: Immunosuppressive activity in anti-CD3/anti-CD28-stimulated BALB/c mouse T cells assessed as viable cells at 1 uM after 48 hrs by FACS analysis; type: functional; conditions: read-out: Activity; procedure, shortened: as §1
T-cell [9] = assay: Immunosuppressive activity in anti-CD3/anti-CD28-stimulated BALB/c mouse T cells assessed as viable cells at 2 uM after 48 hrs by FACS analysis; type: functional; conditions: read-out: Activity; procedure, shortened: as §1
T-cell [10] = assay: Immunosuppressive activity in anti-CD3/anti-CD28-stimulated BALB/c mouse T cells assessed as late apoptotic cells at 4 uM after 48 hrs by FACS analysis; type: functional; procedure, shortened: as §1
T-cell [11] = assay: Immunosuppressive activity in anti-CD3/anti-CD28-stimulated BALB/c mouse T cells assessed as non-viable necrotic cells at 8 uM after 48 hrs by FACS analysis; type: functional; procedure, shortened: as §1
T-cell [12] = assay: Immunosuppressive activity in anti-CD3/anti-CD28-stimulated BALB/c mouse T cells assessed as early apoptotic cells at 1 uM after 48 hrs by FACS analysis; type: functional; procedure, shortened: as §1
T-cell [13] = assay: Immunosuppressive activity in anti-CD3/anti-CD28-stimulated BALB/c mouse T cells assessed as late apoptotic cells at 1 uM after 48 hrs by FACS analysis; type: functional; procedure, shortened: as §1
T-cell [14] = assay: Immunosuppressive activity in anti-CD3/anti-CD28-stimulated BALB/c mouse T cells assessed as early apoptotic cells at 2 uM after 48 hrs by FACS analysis; type: functional; procedure, shortened: as §1
KB = assay: Cytotoxicity against human KB cells after 48 hrs by MTT assay; type: functional, cell-based; procedure, shortened: as §2
T-cell [15] = assay: Immunosuppressive activity in anti-CD3/anti-CD28-stimulated BALB/c mouse T cells assessed as viable cells at 8 uM after 48 hrs by FACS analysis; type: functional; conditions: read-out: Activity; procedure, shortened: as §1
T-cell [16] = assay: Immunosuppressive activity in anti-CD3/anti-CD28-stimulated BALB/c mouse T cells assessed as late apoptotic cells at 8 uM after 48 hrs by FACS analysis; type: functional; procedure, shortened: as §1
T-cell [17] = assay: Immunosuppressive activity in anti-CD3/anti-CD28-stimulated BALB/c mouse T cells assessed as non-viable necrotic cells at 1 uM after 48 hrs by FACS analysis; type: functional; procedure, shortened: as §1
[18] = Cytotoxicity against human L02 cells after 48 hrs by MTT assay; type: cell-based; conditions: L02, 48 h; procedure, shortened: as §2
T-cell [19] = assay: Immunosuppressive activity in anti-CD3/anti-CD28-stimulated BALB/c mouse T cells assessed as non-viable necrotic cells at 2 uM after 48 hrs by FACS analysis; type: functional; procedure, shortened: as §1
T-cell [20] = assay: Immunosuppressive activity in anti-CD3/anti-CD28-stimulated BALB/c mouse T cells assessed as early apoptotic cells at 4 uM after 48 hrs by FACS analysis; type: functional; procedure, shortened: as §1
T-cell [21] = assay: Immunosuppressive activity in anti-CD3/anti-CD28-stimulated BALB/c mouse T cells assessed as non-viable necrotic cells at 4 uM after 48 hrs by FACS analysis; type: functional; procedure, shortened: as §1
[22] = Toxicity in po dosed BALB/c mouse; type: organism-based; conditions: in vivo
Procedure, shortened: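 Acute oral toxicity in female SPF BALB/c mice, 6–8 weeks old, by OECD 425 up-and-down procedure. Food withheld 3–4 h before and 1–2 h after dosing. Animals dosed one at a time at 24 h intervals, dose raised after survival and lowered after death, four more dosed after reversal. 35 animals in total. LD₅₀ estimated by maximum likelihood with AOT425StatPgm.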

HepG2 = assay: Cytotoxicity against human HepG2 cells after 48 hrs by MTT assay; type: functional, cell-based; conditions: HepG2, 48 h; procedure, shortened: as §2

Compound: O=C(COc1cc(O)c2c(=O)cc(-c3ccccc3)oc2c1)Oc1cccc(F)c1C(=O)O
- CC50 at 48 h [1]: 319 µM
- IC50 [2]: 40.3 µM
- Ratio CC50/IC50 (T-cell [3]): 7.91

Compound: O=C(COc1cc(O)c2c(=O)cc(-c3ccccc3)oc2c1)Oc1c(Cl)cccc1C(=O)O
- CC50 at 48 h [1]: 366 µM
- IC50 [2]: 38.7 µM
- Ratio CC50/IC50 (T-cell [3]): 9.45

Compound: COC(=O)c1cccc(OC)c1OC(=O)COc1cc(O)c2c(=O)cc(-c3ccccc3)oc2c1
- CC50 at 48 h [1]: 196 µM
- IC50 [2]: 36.8 µM
- Ratio CC50/IC50 (T-cell [3]): 5.34

Compound: O=c1cc(-c2ccccc2)oc2cc(O)cc(O)c12 [CHRYSIN]
- CC50 at 48 h [1]: 428 µM
- IC50 [2]: 44.2 µM
- Ratio CC50/IC50 (T-cell [3]): 9.7

Compound: O=C(COc1cc(O)c2c(=O)cc(-c3ccccc3)oc2c1)Oc1cccc(Cl)c1C(=O)O
- CC50 at 48 h [1]: 366 µM
- IC50 [2]: 38.9 µM
- Ratio CC50/IC50 (T-cell [3]): 9.39

Compound: COC(=O)c1cc(Br)ccc1OC(=O)COc1cc(O)c2c(=O)cc(-c3ccccc3)oc2c1
- Activity (T-cell [4]): 30.09%
- Activity (T-cell [5]): 1.56%
- viability at 4 µM (T-cell [6]): 54.5%
- Activity (T-cell [7]): Dose-dependent effect
- IC50 (K562): 0.47 µM
- viability at 1 µM (T-cell [8]): 77%
- CC50 at 48 h [1]: > 450 µM
- viability at 2 µM (T-cell [9]): 64.2%
- Activity (T-cell [10]): 38.7%
- Activity (T-cell [11]): 7.41%
- Activity (T-cell [12]): 3.79%
- Activity (T-cell [13]): 15.66%
- Activity (T-cell [14]): 2.12%
- IC50 (KB): 0.79 µM
- viability at 8 µM (T-cell [15]): 50.1%
- Activity (T-cell [16]): 40.95%
- Activity (T-cell [17]): 3.56%
- IC50 [18]: 274 µM
- Activity (T-cell [19]): 3.61%
- Activity (T-cell [20]): 3.14%
- Activity (T-cell [21]): 3.69%
- IC50 [2]: 0.78 µM
- LD50 [22]: 738 mg/kg
- Ratio CC50/IC50 (T-cell [3]): >576.92
- IC50 (HepG2): 0.61 µM

Compound: COC(=O)c1cc(C)ccc1OC(=O)COc1cc(O)c2c(=O)cc(-c3ccccc3)oc2c1
- CC50 at 48 h [1]: 306 µM
- IC50 [2]: 25.7 µM
- Ratio CC50/IC50 (T-cell [3]): 11.93

Compound: COC(=O)c1ccc(Cl)cc1OC(=O)COc1cc(O)c2c(=O)cc(-c3ccccc3)oc2c1
- CC50 at 48 h [1]: 265 µM
- IC50 [2]: 12.4 µM
- Ratio CC50/IC50 (T-cell [3]): 21.43

Compound: COC(=O)c1cc(F)ccc1OC(=O)COc1cc(O)c2c(=O)cc(-c3ccccc3)oc2c1
- CC50 at 48 h [1]: 389 µM
- IC50 [2]: 6.82 µM
- Ratio CC50/IC50 (T-cell [3]): 50.08

Compound: O=C(COc1cc(O)c2c(=O)cc(-c3ccccc3)oc2c1)Oc1c(Br)cccc1C(=O)O
- CC50 at 48 h [1]: 379 µM
- IC50 [2]: 40.6 µM
- Ratio CC50/IC50 (T-cell [3]): 9.31

Compound: O=C(COc1cc(O)c2c(=O)cc(-c3ccccc3)oc2c1)Oc1cc(Cl)cc(Cl)c1C(=O)O
- CC50 at 48 h [1]: 345 µM
- IC50 [2]: 43.6 µM
- Ratio CC50/IC50 (T-cell [3]): 7.92

Compound: COC(=O)c1cc(O)ccc1OC(=O)COc1cc(O)c2c(=O)cc(-c3ccccc3)oc2c1
- CC50 at 48 h [1]: 263 µM
- IC50 [2]: 29.5 µM
- Ratio CC50/IC50 (T-cell [3]): 8.94

Compound: O=C(COc1cc(O)c2c(=O)cc(-c3ccccc3)oc2c1)Oc1cccc(O)c1C(=O)O
- CC50 at 48 h [1]: 338 µM
- IC50 [2]: 38.2 µM
- Ratio CC50/IC50 (T-cell [3]): 8.83

Compound: Cc1cccc(OC(=O)COc2cc(O)c3c(=O)cc(-c4ccccc4)oc3c2)c1C(=O)O
- CC50 at 48 h [1]: 298 µM
- IC50 [2]: 37.2 µM
- Ratio CC50/IC50 (T-cell [3]): 8.02

Compound: COC(=O)c1ccccc1OC(=O)COc1cc(O)c2c(=O)cc(-c3ccccc3)oc2c1
- CC50 at 48 h [1]: 265 µM
- IC50 [2]: 28.5 µM
- Ratio CC50/IC50 (T-cell [3]): 9.28

Compound: O=C(COc1cc(O)c2c(=O)cc(-c3ccccc3)oc2c1)Oc1cccc(Br)c1C(=O)O
- CC50 at 48 h [1]: 388 µM
- IC50 [2]: 41.7 µM
- Ratio CC50/IC50 (T-cell [3]): 9.28

Compound: O=C(COc1cc(O)c2c(=O)cc(-c3ccccc3)oc2c1)Oc1cc(Br)cc(Br)c1C(=O)O
- CC50 at 48 h [1]: 398 µM
- IC50 [2]: 45.7 µM
- Ratio CC50/IC50 (T-cell [3]): 8.69

Compound: COC(=O)c1cc(Cl)ccc1OC(=O)COc1cc(O)c2c(=O)cc(-c3ccccc3)oc2c1
- CC50 at 48 h [1]: > 436 µM
- IC50 [2]: 3.74 µM
- Ratio CC50/IC50 (T-cell [3]): >116.57

Compound: O=c1[nH]cc(F)c(=O)[nH]1 [FLUOROURACIL]
- IC50 (K562): 38 µM
- IC50 (KB): 2.16 µM
- IC50 [18]: 56 µM
- IC50 (HepG2): 2.78 µM

Compound: Cc1cccc(C(=O)O)c1OC(=O)COc1cc(O)c2c(=O)cc(-c3ccccc3)oc2c1
- CC50 at 48 h [1]: 299 µM
- IC50 [2]: 39.1 µM
- Ratio CC50/IC50 (T-cell [3]): 7.65

Compound: COC(=O)c1ccc(Br)cc1OC(=O)COc1cc(O)c2c(=O)cc(-c3ccccc3)oc2c1
- CC50 at 48 h [1]: 326 µM
- IC50 [2]: 17.6 µM
- Ratio CC50/IC50 (T-cell [3]): 18.54

Compound: COC(=O)c1ccc(C)cc1OC(=O)COc1cc(O)c2c(=O)cc(-c3ccccc3)oc2c1
- CC50 at 48 h [1]: 250 µM
- IC50 [2]: 31.1 µM
- Ratio CC50/IC50 (T-cell [3]): 8.04
